Here are results for four compounds from ChEMBL document CHEMBL4425127 (J Med Chem, 2016).

Series [1] addresses Neuraminidase (Influenza A virus (A/Memphis/1/1971(H3N2))) (UniProt P03471). In words: Binding affinity to recombinant Influenza A virus (A/Moscow/10/99(H3N2)) Neuraminidase N2 expressed in baculovirus infected insect cells at 100 to 1000 nM measured up to 160 sec by surface plasmon resonance analysis. The procedure, abridged: (§1)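 NA covalently immobilised on CM5 chip by amine coupling. Analyte passed over at several concentrations in running buffer. BSA served as negative control protein. Constants from a steady-state affinity model; triplicate experiments.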
(In general: Surface plasmon resonance follows binding to a sensor surface in real time, without labels.)

For series [2], the system named is Influenza A virus H3N2. In words: Antiviral activity against Influenza A virus (A/Moscow/10/99(H3N2)) expressing A/Puerto Rico/8/34(H1N1) genes infected in MDCK cells assessed as reduction in viral replication after 72 hrs by hemagglutination test. It is filed as functional, organism-based, A/Moscow/10/1999(H3N2).
The subject of series [3] is MDCK. In words: Cytotoxicity against MDCK cells assessed as reduction in cell viability after 72 hrs by MTT assay. In kind it is cell-based, Canis lupus familiaris. The settings on record: dog. In general terms: Formazan colour is commonly taken as a measure of viable cells.
Series [4] can be described thus: Inhibition of recombinant Influenza A virus (A/Moscow/10/99(H3N2)) Neuraminidase N2 expressed in baculovirus infected insect cells using 4-MU-NANA as substrate preincubated for 30 mins followed by substrate addition by microplate reader analysis. Also on record: species or system Influenza A virus (A/Moscow/10/1999(H3N2)). The procedure, abridged: (§2)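 Purified recombinant NA, with activity pre-set to roughly 10–50 nM in PBS, preincubated with serial 5-fold inhibitor dilutions in PBS (top 1 mM) at 37 °C for 30 min. MUNANA solution (167 μM, PBS) then added. Fluorescence read at ex 355/em 460 nm.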

Series [5] is described as follows: Inhibition of recombinant Influenza A virus (A/Anhui/1/2013(H7N9)) Neuraminidase N9 expressed in baculovirus infected insect cells using 4-MU-NANA as substrate preincubated for 30 mins followed by substrate addition by microplate reader analysis. In outline:
as §2

Series [6] can be described thus: Aqueous solubility of compound. In kind it is physicochemical. To be noted: buffer.
The nature of series [7]: Binding affinity to recombinant Influenza A virus (A/Moscow/10/99(H3N2)) Neuraminidase N2 expressed in baculovirus infected insect cells measured up to 400 sec by surface plasmon resonance analysis. Also on record: species or system Influenza A virus (A/Moscow/10/1999(H3N2)). In outline: as §1
Series [8] can be described thus: Half life in Sprague-Dawley rat at 6 umol/kg, iv by HPLC analysis. To be noted: in vivo. In kind it is ADME, organism-based. The procedure, abridged:
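Rats (n = 5) received a single tail-vein injection in physiological saline. Plasma levels measured by HPLC, using a reversed-phase C18 gradient with ammonium-containing aqueous/acetonitrile eluents over 5 min at 0.6 mL/min.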

The source made the active and inactive calls. The rule behind the calls is not given here.

Sequence of Neuraminidase (Influenza A virus (A/Memphis/1/1971(H3N2))) (P03471 whole entry): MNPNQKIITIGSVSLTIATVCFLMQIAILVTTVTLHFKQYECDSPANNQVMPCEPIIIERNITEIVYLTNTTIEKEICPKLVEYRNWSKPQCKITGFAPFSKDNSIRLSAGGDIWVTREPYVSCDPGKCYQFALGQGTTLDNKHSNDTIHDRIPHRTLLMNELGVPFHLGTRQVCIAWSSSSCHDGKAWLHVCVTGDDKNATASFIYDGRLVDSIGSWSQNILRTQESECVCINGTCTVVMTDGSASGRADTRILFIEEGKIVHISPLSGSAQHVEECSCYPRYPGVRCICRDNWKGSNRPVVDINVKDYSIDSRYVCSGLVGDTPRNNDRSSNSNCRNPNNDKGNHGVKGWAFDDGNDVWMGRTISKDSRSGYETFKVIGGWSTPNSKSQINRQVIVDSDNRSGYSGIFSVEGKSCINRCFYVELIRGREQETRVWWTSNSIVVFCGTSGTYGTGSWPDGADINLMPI

Take `COCCOCCOCCOCCOCCOCCOCCOCCOCCOCc1cn(CC(Cn2cc(COCCOCCOCCOCCOCCOCCOCCOCCOCCOC)nn2)(Cn2cc(COCCOCCOCCOCCOCCOCCOCCOCCOCCOC)nn2)Cn2cc(COCCOCCOCCOCCOCCOCCOCCOCCOCCOC)nn2)nn1`: in series [1], the outcome was inactive. The EC50 entry in series [2] was “Not Active”. Also, in series [3], the Activity entry is “Non-Toxic”.
For `CC(=O)N[C@@H]1[C@H]([C@@H](OC(=O)NCCOCCOCCOCCOCCOCCOCc2cn(CC(Cn3cc(COCCOCCOCCOCCOCCOCCNC(=O)O[C@@H]([C@@H]4OC(C(=O)O)=C[C@H](NC(=N)N)[C@H]4NC(C)=O)[C@H](O)CO)nn3)(Cn3cc(COCCOCCOCCOCCOCCOCCNC(=O)O[C@@H]([C@@H]4OC(C(=O)O)=C[C@H](NC(=N)N)[C@H]4NC(C)=O)[C@H](O)CO)nn3)Cn3cc(COCCOCCOCCOCCOCCOCCNC(=O)O[C@@H]([C@@H]4OC(C(=O)O)=C[C@H](NC(=N)N)[C@H]4NC(C)=O)[C@H](O)CO)nn3)nn2)[C@H](O)CO)OC(C(=O)O)=C[C@@H]1NC(=N)N` (stereo partly drawn), the IC50 (in general, the concentration at which inhibition is half-maximal) came to 3.8 nM in series [4] and 1 nM in series [5]. The solubility entry in series [6] was “Soluble”. Further, in series [7], the Kd – broadly, the equilibrium constant for the complex coming apart – worked out at 1.5 nM.
As to `CC(=O)N[C@H]1[C@H]([C@H](O)[C@H](O)CO)OC(C(=O)O)=C[C@@H]1N=C(N)N` [ZANAMIVIR], the Activity entry in series [3] is “Non-Toxic”. In series [8], the half-life (commonly the time in which the quantity being followed falls by half) came out at 32 min.
With `CC(=O)N[C@H]1[C@H]([C@H](OC(=O)NCCOCCOCCOCc2cn(CC(Cn3cc(COCCOCCOCCNC(=O)O[C@@H]([C@@H]4OC(C(=O)O)=C[C@H](NC(=N)N)[C@H]4NC(C)=O)[C@H](O)CO)nn3)(Cn3cc(COCCOCCOCCNC(=O)O[C@@H]([C@@H]4OC(C(=O)O)=C[C@H](NC(=N)N)[C@H]4NC(C)=O)[C@H](O)CO)nn3)Cn3cc(COCCOCCOCCNC(=O)O[C@@H]([C@@H]4OC(C(=O)O)=C[C@H](NC(=N)N)[C@H]4NC(C)=O)[C@H](O)CO)nn3)nn2)[C@H](O)CO)OC(C(=O)O)=C[C@@H]1NC(=N)N` (stereo partly drawn), the IC50 in series [4] turned out to be 6.2 nM; in series [5] it was 2.5 nM. Also, the solubility result in series [6] was “Soluble”. Moreover, the Kd in series [7] stood at 2.2 nM.
